Screening data as filed in PubChem BioAssay.
Hits are enriched below; roughly 3.1% of the tested compounds scored in any of these assays.
rRNA inh HTS – selective bacterial rRNA inhibition in E. coli | E. coli WT GFP vs humanized-ribosome RFP mutants, fluorescence, 24 h; active compounds read low; DMSO median 0, no signal -100 | GFP signal change (wild-type ribosome), % (no concentration beside the values) | 1.6% of 350,000 active | AID 720706;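 active means significant combined selectivity score with lowered wild-type GFP, culture density cut under 30%, mutant RFP and density less affected; inactive means any of these conditions unmet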
Cneo AK release – causes C. neoformans cell lysis; adenylate kinase release luminescence, 4 h; normalised: neutral wells 0, clomiphene wells 100; lysis activity, % at 15 µM; 0.2% of 360,000 active;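 active means mean lysis activity across replicates of at least 80%, whatever share of replicates individually reach that level; inactive means mean lysis activity below 80%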
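Assay system: log-phase C. neoformans yeast / Quantity: yeast cell density of 5 × 10^6 cells/mL / Medium: fresh YPD growth medium / Compound: single dose / Timing: static 4 h at 37 °C with compound, 1 h detection / Measured by: adenylate kinase release luminescence / Read-out: lysis from increased AK signal / Benchmarks: Clomiphene as positive lysis control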
miR-122 sensor – blocks miR-122 activity in Huh7 sensor cells; 0.3% of 340,000 active; activation (reporter increase), % at 12.5 µM; Huh7 miR-122 Renilla luciferase sensor, 48 h; neutral wells = 0, positive control = 100;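 active means mean replicate activation score at least 90 and every replicate individually at or above 90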;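 further: higher luciferase means less miR-122 activity so hits act as miR-122 inhibitors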
GSIS activator – primary screen for activators of insulin secretion dependent on glucose, INS-1E cells, GLuc reporter luminescence; 0.61% of 370,000 active; activation, % at 16.6 µM; INS-1E GLuc reporter insulin secretion, 2-3 h;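 active means lowest replicate activation of at least 40%, so every replicate reaches that level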;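 further: 0% = median of neutral control wells and 100% = median of IBMX positive control wells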
HIV Env fusion – HIV envelope-mediated fusion inhibition | HeLa-JRFL Env/CEM21 cell fusion, luciferase | inhibition, % at 12.3 µM | 1.1% of 360,000 active;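 active means mean replicate inhibition score of at least 50 and every replicate individually at or above 50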;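 further: 0% = plate neutral controls and 100% = maraviroc near 300 nM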
CFTR F508del cor – correctors of CFTR F508del function in bronchial epithelial cells; CFBE cells, YFP halide quenching; stimulated with forskolin plus potentiator P3; % fluorescence drop versus neutral controls; activity (quench increase), % at 7.58 µM; 0.36% of 350,000 active; AID 720511;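 active means mean added fluorescence quench of at least 8% versus neutral control, with both replicates also reaching 8%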;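 further: cells transiently co-express mutant CFTR-F508del with the halide-sensitive YFP; corrector assay measuring rescue of mutant channel to the surface after 24 h compound exposure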
* marks the source's active call; other numbers are inactive results; · = no result given; [ ] = remark or other dose.

SMILES	rRNA inh HTS	Cneo AK release	miR-122 sensor	GSIS activator	HIV Env fusion	CFTR F508del cor
CCOC(=O)c1c(CSc2ccccc2)n(C)c2cc(Br)c(O)c(CN(C)C)c12	-42	·	8	-24	67*	3
Cc1noc(C)c1S(=O)(=O)N(C)C[C@H]1OCCCC[C@@H](C)Oc2ccc(NC(=O)CCCCCC(=O)Nc3ccccc3N)cc2C(=O)N([C@@H](C)CO)C[C@@H]1C	-1	97*	48[16.7 µM]	-9	-55[16.7 µM]	1
O=C(Cc1c(Cl)cccc1Cl)Nc1ccncc1	-10	1	·	13	24	-1
CCC1(c2ccccc2)NC(=O)N(CC(=O)Nc2cc(S(=O)(=O)N3CCCCC3)ccc2OC(C)C)C1=O (centres undefined)	-3	3	11	-11	98*	3
O=C(C[C@@H]1C[C@@H]2c3cc(NC(=O)C4CCC4)ccc3O[C@@H]2[C@@H](CO)O1)NCc1ccc2c(c1)OCO2	-1	-7	-3[16.7 µM]	3	79*[16.7 µM]	-3
COC(=O)c1ccc(CNC(=O)CSc2nc3ccccc3[nH]2)cc1	2	4	1	79*	-2	1
CCOC(=O)c1c2ccc(OCC(=O)NN)cc2n2ccccc12	-24*	·	·	11	5	2
CCCCC#Cc1ccc(C(=O)NNC(=O)Nc2ccccc2)o1	16	·	·	3	9	0
CC(C)C1CC(N(C)C)=CC(=S)N1 (centres undefined)	-48	·	·	-53	58*	-3
CN(C)C(=O)c1ccc(-c2ccc(C3[C@H]4CNC[C@@H]3N4S(=O)(=O)c3ccccc3F)cc2)cc1 (some centres undefined)	-1	·	·	-1	·	0
CNC[C@H]1Oc2ccc(NS(C)(=O)=O)cc2C(=O)N(C)C[C@@H]1C	0	·	·	2	·	·
O=C1Nc2ccccc2OCc2cn(nn2)CC[C@H]1Cc1ccc(-c2ccccc2)cc1	-9	·	·	-27	·	·
O=C(c1ccccc1)c1cc2cc(Cl)ccc2[nH]1	7	1	-9	41*	-34	3
Cc1cccc([C@@H]2[C@@H]3C(=O)N(Cc4ccccc4)C(=O)[C@@H]3[C@]3(CC(C)C)C(=O)N(c4cccc(Br)c4)C(=O)N23)c1	·	-1	-6	·	·	·
Cc1ccc(NCc2nnc(SCC(=O)Nc3ccccc3)n2CC2CCCO2)c(C)c1 (centres undefined)	·	·	151*	·	-51	·
C[C@H](CO)N1C[C@H](C)[C@H](CN(C)C(=O)c2ccccc2)OCCCC[C@H](C)Oc2ccc(NC(=O)c3ccccc3)cc2C1=O	-4	-1	-12[16.7 µM]	-17	-34[16.7 µM]	-1
Cc1ccc(C)c(NS(=O)(=O)c2cc(C(=O)NCc3ccco3)ccc2C)c1	·	-8	200*	-11	-125	·
CC1CN(c2nc3ccccc3nc2SCC(=O)Nc2cccc(C(F)(F)F)c2)CC(C)O1 (centres undefined)	2	1	·	-25	64*	-1
CCN(c1ccc(OCC(=O)OCC(=O)c2c(N)n(C)c(=O)n(C)c2=O)cc1)S(=O)(=O)c1ccccc1	-15*	1	1	-8	9	1
CC(C)(C)c1ccccc1OCC(O)CN1CCN(c2ccccn2)CC1 (centres undefined)	-46	0	-3	63*	5	1
COc1ccc(CN(C)C[C@@H]2OCCCC[C@H](C)Oc3ccc(NS(=O)(=O)c4cccs4)cc3C(=O)N([C@@H](C)CO)C[C@H]2C)cc1	1	1	9[16.7 µM]	-5	27[16.7 µM]	1
O=C(N/N=C/c1ccncc1)c1cc(-c2ccc(Br)s2)[nH]n1	-26	-1	0	43*	-2	-1
O=S1(=O)N[C@H](Cc2ccccc2)COc2cccc(N3CCCC3)c21	-37	·	·	-29	-21	-1
CO[C@@H]1CN(C)C(=O)c2ccc(NC(=O)C3CCCC3)cc2OC[C@@H](C)N(CCC(F)(F)F)C[C@H]1C	0	3	-13[16.7 µM]	-24	22[16.7 µM]	2
C[C@@H]1CN([C@H](C)CO)C(=O)c2cc(NC(=O)C3CC3)ccc2O[C@H]1CN(C)C(=O)Nc1cccc2ccccc12	2	4	5[16.7 µM]	-10	-8[16.7 µM]	-2
SMILES	rRNA inh HTS	Cneo AK release	miR-122 sensor	GSIS activator	HIV Env fusion	CFTR F508del cor
CO[C@@H]1CN(C)C(=O)c2ccc(NC(=O)C3CC3)cc2OC[C@@H](C)N(C(=O)c2ccncc2)C[C@@H]1C	1	-2	·	19	3[16.7 µM]	-1
CCC(=O)NC(=S)Nc1ccc(N2CCOCC2)cc1	8	·	·	-4	-12	-1
CN1CCN(c2ccc(NC(=O)c3sc4ccccc4c3Cl)cc2)CC1	-25*	12	4	14	-65	2
O=C(Cc1cccnc1)N1CC(=O)N2[C@H](CO)[C@H](c3ccc(C#CC4CCCCC4)cc3)[C@H]2C1	2	·	·	-4	·	-2
COc1cc2oc3ccccc3c2cc1N(CC(=O)N(C)C)S(=O)(=O)c1ccccc1	·	-2	114*	·	·	·
C[C@H]1CN([C@@H](C)CO)S(=O)(=O)c2ccc(Br)cc2O[C@H]1CN(C)Cc1ccc(F)cc1	-14	1	-1	-8	71*[16.7 µM]	-2
CC1(C)CC(N2CCN(c3ccccc3)CC2)=CC(=[N+]2CCCC2)C1	·	-1	-3	-52	81*	·
Cn1ncc([N+](=O)[O-])c1C(=O)Nc1ccc(-c2nc3ccccc3[nH]2)cc1	·	-1	8	-10	·	·
COc1ccc(OC)c(-c2cnc(OC(C)(C)C)nc2OC(C)(C)C)c1	4	0	10	3	-178	14*
CC(=NNc1nc2ccccc2o1)c1cc2ccccc2cn1	-22*	·	·	0	29	2
CCCNC(=O)C[C@H]1CC[C@@H]2[C@@H](COc3ccc(NC(=O)c4cccc(OC)c4)cc3C(=O)N2C)O1	-1	2	6[16.7 µM]	-8	1[16.7 µM]	-2
Cc1ccc(-c2c[n+](CC(=O)c3ccc(Br)cc3)c3n2CCCCC3)cc1	-51	·	-5	-33	35	2
O=S(=O)(NCCC1=CCCCC1)c1c(Cl)cccc1Cl	-51	-3	111*	-55	11	-3
CCC(=O)N1[C@@H]2c3cccc(=O)n3C[C@H]1[C@H](CO)[C@H]2C(=O)NCc1ccc(F)cc1	0	2	-2[16.7 µM]	8	·	-1
CO[C@H]1CN(C)C(=O)c2ccc(NC(=O)C3CCC3)cc2OC[C@H](C)N(CC2CCCCC2)C[C@@H]1C	8	·	·	-3	92*[16.7 µM]	0
Cc1ccc(C2(CCNCc3ccco3)CCOC(C(C)C)C2)cc1 (centres undefined)	1	3	-5	-46	16	1
O=C(C[C@H]1CC[C@@H]2[C@H](COC[C@H](O)CN2C(=O)Nc2ccc(F)cc2)O1)NCCCN1CCOCC1	10	0	-5[16.7 µM]	16	2[16.7 µM]	1
